From ChEMBL document CHEMBL1144203, “Synthesis and antiviral evaluation of acyclic azanucleosides developed from sulfanilamide as a lead structure” (Bioorg Med Chem, 2008) come the findings set out here.

The subject of data set [1] is MDCK. Briefly: Cytotoxicity against MDCK cells assessed as decrease in cell viability upto 100 uM by MTS assay. Type of data set: cell-based, Canis lupus familiaris. To be noted: dog. (In general: Formazan colour is commonly taken as a measure of viable cells.)
The nature of data set [2]: Cytotoxicity against CRFK cells assessed as decrease in cell viability upto 100 uM by MTS assay. It is filed as cell-based, Felis catus. The note with it: cat.
Data set [3] concerns HEL. Nature of the data set: Cytotoxicity against HEL cells assessed as decrease in cell viability upto 100 uM by MTS assay. Type of data set: cell-based. To be noted: human.
The subject of data set [4] is HeLa. Briefly: Cytotoxicity against human HeLa cells assessed as decrease in cell viability upto 100 uM by MTS assay. It is filed as functional, cell-based. The essentials:
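Uninfected HeLa host cells were tested up to 100 μM. CC50 is the concentration causing a 50% drop in cell viability by colorimetric formazan-based MTS assay. Alternatively, MCC is the minimal concentration giving microscopically detectable alteration of normal cell morphology.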

For data set [5], the system named is Human respirovirus 3. Briefly: Antiviral activity against Parainfluenza 3 virus infected in Vero cells assessed as inhibition of virus-induced cytopathic effect at 100 uM by MTS assay. It is filed as functional, organism-based. The essentials:
(§1)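 Vero cell monolayers were infected with the virus in cell-based CPE assays. EC50 is the concentration giving 50% inhibition of virus-induced cytopathic effect, scored visually or by MTS formazan colorimetric cell-viability read-out. The highest concentration tested was 100 μM for most compounds and lower for a few.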
In general terms: Protection from cytopathic effect is a common read-out in antiviral testing.

Data set [6] deals with Mammalian orthoreovirus 1. Briefly: Antiviral activity against Reovirus1 infected in Vero cells assessed as inhibition of virus-induced cytopathic effect at 100 uM by MTS assay. Type of data set: functional, organism-based. The gist of the method: as §1
Data set [7] concerns Sindbis virus. Briefly: Antiviral activity against Sindbis virus infected in Vero cells assessed as inhibition of virus-induced cytopathic effect at 100 uM by MTS assay. Type of data set: functional, organism-based. The gist of the method:
as §1

The test system of data set [8] is Feline coronavirus. Briefly: Antiviral activity against feline coronavirus infected in CRFK cells assessed as inhibition of virus-induced cytopathic effect at 100 uM by MTS assay. Type of data set: functional, organism-based.
For data set [9], the system named is Felid alphaherpesvirus 1. Nature of the data set: Antiviral activity against feline herpes virus infected in CRFK cells assessed as inhibition of virus-induced cytopathic effect at 100 uM by MTS assay. Type of data set: functional, organism-based.
Data set [10] has as its system Human alphaherpesvirus 1. Briefly: Antiviral activity against HSV1 virus infected in HEL cells assessed as inhibition of virus-induced cytopathic effect at 100 uM by MTS assay. It is filed as functional, organism-based.
The subject of data set [11] is Human alphaherpesvirus 2. Nature of the data set: Antiviral activity against HSV2 virus infected in HEL cells assessed as inhibition of virus-induced cytopathic effect at 100 uM by MTS assay. It is filed as functional, organism-based.
Data set [12] has as its system Coxsackievirus B4. Nature of the data set: Antiviral activity against Coxsackievirus B4 infected in HeLa cells assessed as inhibition of virus-induced cytopathic effect at 100 uM by MTS assay. It is filed as functional, organism-based. The essentials:
(§2)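 HeLa cells were infected with the virus, and compounds were tested up to 100 μM. EC50 is the concentration that halves virus-induced cytopathic effect, read by visual CPE scoring or by MTS formazan colorimetric viability measurement.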

Data set [13] has as its system Respiratory syncytial virus. Nature of the data set: Antiviral activity against respiratory syncytial virus infected in HeLa cells assessed as inhibition of virus-induced cytopathic effect at 100 uM by MTS assay. Type of data set: functional, organism-based. The gist of the method: as §2
Data set [14] concerns Coxsackievirus B4. Briefly: Antiviral activity against Coxsackievirus B4 infected in Vero cells assessed as inhibition of virus-induced cytopathic effect at 100 uM by MTS assay. It is filed as functional, organism-based. The gist of the method: as §1
Data set [15] concerns Punta Toro virus. Briefly: Antiviral activity against Punta Toro virus infected in Vero cells assessed as inhibition of virus-induced cytopathic effect at 100 uM by MTS assay. It is filed as functional, organism-based. The essentials:
as §1

Each structure is given as a SMILES string. The source made the active and inactive calls. The calls are words filed in the database; no cut-off is given here.

With `CC(C)(C)C(=O)OCCN(Cn1ccc(=O)[nH]c1=O)S(=O)(=O)c1cccc(N)c1`, the Activity entry in data set [1], in data set [2] and in data set [3] was “Not Active” each time. In addition, the result in [4], in data set [5], in data set [6], in [7], in data set [8] and in data set [9] was inactive. The outcome in data set [10], in [11], in data set [12], in [13], in data set [14] and in [15] was inactive.
`CC(=O)Nc1ccc(S(=O)(=O)N(CCO)Cn2cc(C)c(=O)[nH]c2=O)cc1`: the Activity entry in data set [1], in data set [2] and in data set [3] was “Not Active” in each case. The outcome in data set [4], in [5], in [6], in data set [7], in data set [8] and in [9] was inactive. The result in data set [10], in [11], in data set [12], in data set [13], in data set [14] and in data set [15] was inactive.
As to `CC(C)(C)C(=O)OCCN(Cn1cc(F)c(=O)[nH]c1=O)S(=O)(=O)c1ccccc1N`, the Activity result in data set [1], in data set [2] and in data set [3] was “Not Active” in each case. Further, the outcome in data set [4], in [5], in [6], in data set [7], in [8] and in data set [9] was inactive. The outcome in [10], in data set [11], in data set [12], in data set [13], in [14] and in [15] was inactive.
On to `CC(C)(C)C(=O)OCCN(Cn1ccc(=O)[nH]c1=O)S(=O)(=O)c1ccc(N)cc1`, for which the Activity entry in data set [1], in [2] and in [3] was “Not Active” in each case. Moreover, the result in data set [4], in data set [5], in data set [6], in data set [7], in data set [8] and in data set [9] was inactive. The result in [10], in [11], in data set [12], in data set [13], in [14] and in data set [15] was inactive.
As to `CC(C)(C)C(=O)OCCN(Cn1ccc(=O)[nH]c1=O)S(=O)(=O)c1ccccc1[N+](=O)[O-]`, the Activity result in data set [1], in [2] and in [3] was “Not Active” each time. Besides, the outcome in [4], in data set [5], in [6], in [7], in [8] and in data set [9] was inactive. Moreover, the outcome in data set [10], in data set [11], in data set [12], in data set [13], in data set [14] and in data set [15] was inactive.
For `Cc1cn(CN(CCOC(=O)C(C)(C)C)S(=O)(=O)c2ccccc2N)c(=O)[nH]c1=O`, the Activity entry in data set [1], in data set [2] and in data set [3] was “Not Active” in each case. For the same molecule, the result in data set [4], in data set [5], in data set [6], in data set [7], in data set [8] and in data set [9] was inactive. The outcome in data set [10], in data set [11], in data set [12], in data set [13], in [14] and in data set [15] was inactive.
In the case of `Cc1cn(CN(CCO)S(=O)(=O)c2ccccc2N)c(=O)[nH]c1=O`, the Activity result in data set [1], in data set [2] and in data set [3] was “Not Active” each time. Also, the outcome in data set [4], in [5], in data set [6], in data set [7], in data set [8] and in [9] was inactive. The result in [10], in [11], in [12], in data set [13], in [14] and in [15] was inactive.
On to `Cc1cn(CN(CCO)S(=O)(=O)c2ccc(N)cc2)c(=O)[nH]c1=O`, for which the Activity result in [1], in [2] and in data set [3] was “Not Active” in each case. For the same molecule, the result in data set [4], in [5], in data set [6], in data set [7], in data set [8] and in data set [9] was inactive. Besides, the outcome in data set [10], in data set [11], in data set [12], in [13], in data set [14] and in [15] was inactive.
For the molecule `Cc1cn(CN(CCO)S(=O)(=O)c2cccc(N)c2)c(=O)[nH]c1=O`, the Activity entry in [1], in [2] and in data set [3] was “Not Active” throughout. Moreover, the outcome in [4], in [5], in data set [6], in data set [7], in [8] and in data set [9] was inactive. For the same molecule, the outcome in data set [10], in [11], in [12], in data set [13], in data set [14] and in data set [15] was inactive.
Consider `CC(C)(C)C(=O)OCCN(Cn1cc(F)c(=O)[nH]c1=O)S(=O)(=O)c1cccc(N)c1`, for which the Activity result in data set [1], in data set [2] and in data set [3] was “Not Active” each time. Besides, the result in data set [4], in data set [5], in data set [6], in [7], in [8] and in [9] was inactive. The outcome in data set [10], in [11], in [12], in data set [13], in data set [14] and in data set [15] was inactive.
